In ChEMBL document CHEMBL4400539, “Discovery of a Novel Chemotype of Histone Lysine Methyltransferase EHMT1/2 (GLP/G9a) Inhibitors: Rational Design, Synthesis, Biological Evaluation, and Co-crystal Structure” (J Med Chem, 2019):
Active and inactive are the calls of the source. The calls are words filed in the database; no cut-off is given here.

Legend:
[1] = biological target: T1, Histone-lysine N-methyltransferase EHMT2 (Homo sapiens) (UniProt Q96KQ7); experiment: Inhibition of recombinant human G9a at 10 uM using biotinylated-Histone H3 peptide (1 to 21 residues) after 30 mins by AlphaLISA assay relative to control
T1 sequence (whole entry): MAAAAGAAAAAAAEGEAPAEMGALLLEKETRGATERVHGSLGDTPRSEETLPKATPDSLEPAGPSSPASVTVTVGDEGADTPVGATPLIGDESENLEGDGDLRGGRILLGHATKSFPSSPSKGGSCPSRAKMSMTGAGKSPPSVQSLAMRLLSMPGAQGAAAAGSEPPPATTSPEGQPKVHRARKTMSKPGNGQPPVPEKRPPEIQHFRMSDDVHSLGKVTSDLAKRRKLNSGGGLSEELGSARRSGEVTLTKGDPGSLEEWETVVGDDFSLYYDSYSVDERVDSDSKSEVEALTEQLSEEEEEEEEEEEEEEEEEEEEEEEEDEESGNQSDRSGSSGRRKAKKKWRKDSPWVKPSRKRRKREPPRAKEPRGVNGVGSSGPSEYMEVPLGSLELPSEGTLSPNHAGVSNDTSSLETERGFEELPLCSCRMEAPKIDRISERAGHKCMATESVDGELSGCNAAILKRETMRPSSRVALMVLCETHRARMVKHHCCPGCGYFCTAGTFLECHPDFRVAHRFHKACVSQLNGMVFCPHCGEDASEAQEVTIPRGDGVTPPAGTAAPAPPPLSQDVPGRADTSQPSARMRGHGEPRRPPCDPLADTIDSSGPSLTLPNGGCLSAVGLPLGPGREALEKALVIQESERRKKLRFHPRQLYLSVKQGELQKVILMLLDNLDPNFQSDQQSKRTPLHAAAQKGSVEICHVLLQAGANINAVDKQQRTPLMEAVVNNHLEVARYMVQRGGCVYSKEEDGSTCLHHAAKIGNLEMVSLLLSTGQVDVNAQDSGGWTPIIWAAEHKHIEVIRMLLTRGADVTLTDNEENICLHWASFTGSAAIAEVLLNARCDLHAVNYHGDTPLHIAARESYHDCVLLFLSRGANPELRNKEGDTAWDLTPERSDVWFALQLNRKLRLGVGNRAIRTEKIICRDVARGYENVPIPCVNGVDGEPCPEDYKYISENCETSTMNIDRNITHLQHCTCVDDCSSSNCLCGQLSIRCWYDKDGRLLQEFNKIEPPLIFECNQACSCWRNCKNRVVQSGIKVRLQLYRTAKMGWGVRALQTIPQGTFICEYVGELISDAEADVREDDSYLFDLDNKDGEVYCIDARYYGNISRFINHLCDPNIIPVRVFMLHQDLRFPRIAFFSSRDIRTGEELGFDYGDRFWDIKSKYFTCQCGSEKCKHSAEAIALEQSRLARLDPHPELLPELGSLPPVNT
Summary of the method: (§1)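 G9a AlphaLISA at fixed 10 or 25 μM compound: human recombinant G9a 1 nM, 30 min preincubation, then biotinylated H3(1–21) 100 nM plus SAM 15 μM for 30 min at room temperature, pH 8.8 Tris buffer with 0.01% Tween-20; anti-H3K9me2 acceptor and streptavidin donor beads; percent of DMSO control.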

[2] = biological target: T1, Histone-lysine N-methyltransferase EHMT2 (Homo sapiens); experiment: Inhibition of recombinant human G9a at 25 uM using biotinylated-Histone H3 peptide (1 to 21 residues) after 30 mins by AlphaLISA assay relative to control; summary of the method: as §1
[3] = biological target: T2, Lysine-specific demethylase 4A (Homo sapiens) (UniProt O75164); experiment: Inhibition of recombinant human JMJD2A at 10 to 25 uM using biotinylated-Histone H3 peptide (1 to 21 residues) as substrate preincubated for 30 mins followed by substrate addition and measured after 60 mins in presence of SAM by AlphaLISA assay relative to control
T2 sequence (whole entry): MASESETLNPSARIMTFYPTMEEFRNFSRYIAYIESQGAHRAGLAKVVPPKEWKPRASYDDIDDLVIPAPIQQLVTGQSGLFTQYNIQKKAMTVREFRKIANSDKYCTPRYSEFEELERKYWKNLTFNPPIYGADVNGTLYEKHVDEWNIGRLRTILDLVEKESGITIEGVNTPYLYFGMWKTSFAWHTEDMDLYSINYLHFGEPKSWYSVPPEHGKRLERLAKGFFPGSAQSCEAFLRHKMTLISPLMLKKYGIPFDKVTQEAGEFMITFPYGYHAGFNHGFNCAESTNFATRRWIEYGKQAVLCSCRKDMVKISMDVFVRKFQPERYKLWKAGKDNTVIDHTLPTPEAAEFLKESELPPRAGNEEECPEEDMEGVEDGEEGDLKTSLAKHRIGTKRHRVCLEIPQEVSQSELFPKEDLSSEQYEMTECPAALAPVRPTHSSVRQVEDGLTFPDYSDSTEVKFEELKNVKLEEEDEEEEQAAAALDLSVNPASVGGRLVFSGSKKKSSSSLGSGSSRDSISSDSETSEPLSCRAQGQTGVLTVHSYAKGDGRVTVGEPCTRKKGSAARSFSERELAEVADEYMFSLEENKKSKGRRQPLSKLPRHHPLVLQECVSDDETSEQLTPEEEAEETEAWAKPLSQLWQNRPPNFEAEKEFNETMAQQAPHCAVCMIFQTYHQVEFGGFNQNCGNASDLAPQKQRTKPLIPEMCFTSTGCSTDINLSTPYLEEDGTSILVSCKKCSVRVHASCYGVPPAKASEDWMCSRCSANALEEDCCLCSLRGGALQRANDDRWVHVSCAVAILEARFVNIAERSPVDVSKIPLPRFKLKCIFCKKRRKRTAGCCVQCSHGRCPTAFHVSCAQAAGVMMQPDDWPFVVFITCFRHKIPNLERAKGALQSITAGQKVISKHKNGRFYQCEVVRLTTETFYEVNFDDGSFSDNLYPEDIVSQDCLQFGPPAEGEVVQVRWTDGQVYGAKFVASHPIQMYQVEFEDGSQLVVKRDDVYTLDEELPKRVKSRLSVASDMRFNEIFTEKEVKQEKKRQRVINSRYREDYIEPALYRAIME

[4] = Metabolic stability in human liver microsomes assessed as parent compound turn over percentage at 1 mM preincubated for 5 mins followed by NADPH addition and measured for 60 mins by UHPLC analysis; type: ADME, Microsome; details: read-out: Drug metabolism
[5] = biological target: DNA (cytosine-5)-methyltransferase 3A (Homo sapiens) (UniProt Q9Y6K1); experiment: Inhibition of N-terminal GST-tagged recombinant full length human DNMT3a (2 to 913 residues) using bacteriophage lambda DNA as substrate preincubated for 20 mins followed by [3H]-SAM and measured after 60 mins by scintillation counting
DNA (cytosine-5)-methyltransferase 3A (Homo sapiens), sequence (Q9Y6K1 whole entry, looked up, the tested form may be a part): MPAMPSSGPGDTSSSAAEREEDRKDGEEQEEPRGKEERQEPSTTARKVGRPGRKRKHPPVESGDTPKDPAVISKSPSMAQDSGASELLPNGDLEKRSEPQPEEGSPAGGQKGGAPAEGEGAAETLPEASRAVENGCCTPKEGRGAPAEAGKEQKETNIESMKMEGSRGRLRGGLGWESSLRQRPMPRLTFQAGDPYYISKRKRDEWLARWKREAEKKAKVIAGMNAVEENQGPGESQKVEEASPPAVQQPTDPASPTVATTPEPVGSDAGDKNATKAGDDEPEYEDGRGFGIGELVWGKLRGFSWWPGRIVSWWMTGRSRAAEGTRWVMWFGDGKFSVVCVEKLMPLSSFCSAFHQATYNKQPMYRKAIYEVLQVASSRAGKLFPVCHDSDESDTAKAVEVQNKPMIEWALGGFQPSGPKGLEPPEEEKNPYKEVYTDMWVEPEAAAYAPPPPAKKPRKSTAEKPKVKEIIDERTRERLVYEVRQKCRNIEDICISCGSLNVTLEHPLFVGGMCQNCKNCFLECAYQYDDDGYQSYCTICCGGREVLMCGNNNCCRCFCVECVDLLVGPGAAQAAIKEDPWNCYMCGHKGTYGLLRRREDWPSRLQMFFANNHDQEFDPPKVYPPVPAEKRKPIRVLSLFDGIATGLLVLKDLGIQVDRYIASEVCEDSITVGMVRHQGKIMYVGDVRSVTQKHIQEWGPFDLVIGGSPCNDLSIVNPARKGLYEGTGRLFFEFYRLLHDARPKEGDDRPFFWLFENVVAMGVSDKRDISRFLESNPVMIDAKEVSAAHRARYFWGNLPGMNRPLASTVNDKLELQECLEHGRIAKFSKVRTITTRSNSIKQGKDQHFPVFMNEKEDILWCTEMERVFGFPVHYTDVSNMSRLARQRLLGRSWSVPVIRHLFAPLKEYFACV

[6] = biological target: T1, Histone-lysine N-methyltransferase EHMT2 (Homo sapiens)
[7] = biological target: T3, Histone-lysine N-methyltransferase EHMT2 (Homo sapiens, UniProt Q96KQ7); experiment: Non-competitive inhibition of recombinant human G9a using biotinylated-Histone H3 peptide (1 to 21 residues) as substrate after 30 mins in presence of varying concentration of SAM by Lineweaver-Burk plot analysis
T3 sequence (Q96KQ7 whole entry): T1 sequence (whole entry)

- inhibition [1]: 97%
- inhibition [2]: 98%
- inhibition [3]: inactive
- metabolised at 1 h [4]: 2.25%
- inhibition [5]: inactive
- Kdiss [6]: 0.0351
- Ki [7]: 3.6 nM
Compound: COc1cc2c(cc1OCCCN1CCCC1)N=C(C1CCCCC1)CN=C2NC1CCN(C(C)C)CC1
